HSF1 activator – increases HSF-1 driven luciferase reporter signal | NIH3T3-HGL HSF-1 luciferase reporter, MG132, 8 h; 100% = twice DMSO control signal | activation, % at 9 µM | hit rate 1.7% among 300,000 | AID 504408;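 active = mean replicate activation of at least 50% with a set share of replicates each reaching 50%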
GPR7 antag – human neuropeptides B/W receptor 1 antagonism; hit rate 1.1% among 290,000; GPR7-expressing cells, fluorescence antagonist assay; inhibition, % at 4.4 µM; AID 1861; in the data active = inhibition above about 16%, passing the limit was not always enough;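 also: cells stimulated with the agonist NPW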
Target sequence (P48145 whole entry, looked up): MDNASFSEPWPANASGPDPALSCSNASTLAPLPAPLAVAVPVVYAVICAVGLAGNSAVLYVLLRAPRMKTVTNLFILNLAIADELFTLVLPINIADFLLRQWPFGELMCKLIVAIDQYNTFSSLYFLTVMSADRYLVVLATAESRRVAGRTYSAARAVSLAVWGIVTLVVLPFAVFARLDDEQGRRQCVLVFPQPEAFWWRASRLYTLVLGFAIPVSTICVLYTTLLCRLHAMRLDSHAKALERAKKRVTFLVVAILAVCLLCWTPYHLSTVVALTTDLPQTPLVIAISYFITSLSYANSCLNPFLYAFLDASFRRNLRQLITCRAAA
697 NFkB inh – inhibitors of the PMA/ionomycin-induced NF-kB reporter in 697 B cells; hit rate 0.33% among 330,000; inhibition, % at 4 µM; 697 B-cell NF-kB luciferase reporter, 16 h; in the data active = inhibition above about 35%
HSF1 inh – HSF1 inhibition; NIH3T3-HGL HSE-luciferase, MG132-induced, luminescence 8 h; hits give low values; activity change, negative = inhibition, % at 7.5 µM (by protocol); hit rate 0.77% among 300,000;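 active = more than half of replicate wells show activity change below -50%, luminescence cut by over half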;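 also: luciferase reports HSF-1 transcriptional activity via heat shock element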
Jurkat NFkB inh – lowers PMA/ionomycin-induced NF-kB signal in Jurkat cells | hit rate 0.53% among 330,000 | PMA/ionomycin-induced NF-kB luciferase reporter, luminescence | inhibition, % at 4 µM; in the data active = inhibition above about 50%
T cruzi inh – blocks replication of Trypanosoma cruzi; T. cruzi beta-gal in NIH3T3, luminescence, 90 h; inhibition, % (test concentration not listed); hit rate 1.4% among 300,000;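 active = mean inhibition across valid replicates above about 55%, limit read from the data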;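 also: signal also drops with host cell toxicity which is not excluded here; higher percent means less beta-gal luminescence so fewer parasites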
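Material: NIH/3T3 host cells with β-galactosidase reporter T. cruzi; Input: 5,000 host fibroblasts per well; Medium: DMEM, 2% fetal bovine serum; Compound: 50 nL DMSO compound solution per well; Schedule: 3 h host attachment, then at least 90 h co-culture; Detection: luminescent β-galactosidase signal after 60 min lysis.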
GPR7 antag cf – confirmation of human GPR7 antagonists; shares compounds with GPR7 antag; GPR7-expressing cells, calcium fluorescence antagonist mode; inhibition, % at 4.4 µM; hit rate 52% among 2,400; AID 1952; in the data active = inhibition above about 24%;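 also: stimulated with the GPR7 agonist NPW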
MCHR1 antag – antagonizes human MCHR1, a GPR7 antagonist counter-screen; AID 2148; inhibition, % at 4.4 µM; shares compounds with GPR7 antag; MCHR1-expressing cells, fluorescence antagonist assay; hit rate 62% among 2,400; in the data active = inhibition above about 22%
Jurkat NFkB conf – lowers PMA/ionomycin-induced NF-kB signal in Jurkat cells; shares compounds with Jurkat NFkB inh; Jurkat NF-kB luciferase, 16 h; inhibition, % at 4 µM; hit rate 27% among 2,700; AID 435020;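 active = inhibition reaching about 45% at 4 µM in either replicate, limit read from the data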
Each line names hits and unclear results; the compound was inactive in the other large screens (follow-up assays come after a bar, where shown). Sampled rows, rich in hits. Any-hit rate of the full collection: about 4.8%.

CN(C)CCCNS(=O)(=O)c1ccc(NC2CCCCCC2)c([N+](=O)[O-])c1	GPR7 antag 22.8, Jurkat NFkB inh 55.6 | GPR7 antag cf 47.6 | MCHR1 antag 50.6 | Jurkat NFkB conf inactive
Fc1ccc(-c2cc(C(F)(F)C(F)F)[nH]n2)cc1	GPR7 antag 42.2 | GPR7 antag cf 63.8 | MCHR1 antag 62.7
Cc1cccc(OCCNc2ccc([N+](=O)[O-])cn2)c1	GPR7 antag 32.2 | GPR7 antag cf 48.2 | MCHR1 antag 38.9
COC(=O)c1ccc(CN2CCN(C3CCCC3)C(CCO)C2)cc1 (stereo not given)	none
Cc1cc(OCC(=O)Nc2ccncc2)cc(C)c1Cl	GPR7 antag 28.8 | GPR7 antag cf 36.4 | MCHR1 antag 59.9
CCCCC(=O)Nc1ccc(C(N)=O)cc1	none
CN(Cc1ccccc1)C1=CC(=[N+]2CCCC2)CC(C)(C)C1	GPR7 antag 28.7, Jurkat NFkB inh 61.9, T cruzi inh 63.9 | GPR7 antag cf 48.9 | MCHR1 antag 38.0 | Jurkat NFkB conf 59.1
CCCCNC(=O)C(c1ccc(OCC(=O)OC)c(C(=O)OC)c1)N(CCOC)C(=O)CCCCCN1C(=O)NC(c2ccc(-c3ccccc3)cc2)C(C(=O)OCc2ccccc2)=C1C (stereo not given)	none (no result: GPR7 antag)
COc1ccc(S(=O)(=O)NCc2ccccn2)cc1NC(=O)c1ccc(Cl)cc1	none (no result: GPR7 antag)
CC(C)CCN1CCN(Cc2cccc3nonc23)CC1CCO (stereo not given)	GPR7 antag 24.3 | GPR7 antag cf inactive | MCHR1 antag inactive
CN(c1ccccc1)S(=O)(=O)c1ccc(NC(=O)c2nc(S(C)(=O)=O)ncc2Cl)cc1	GPR7 antag 92.3, Jurkat NFkB inh 53.2 | GPR7 antag cf 91.4 | MCHR1 antag 102.0 | Jurkat NFkB conf inactive
Fc1ccc(-n2nnc(-c3cccnc3Cl)n2)cc1	none | Jurkat NFkB conf inactive
CCc1ccc(NC(=O)c2nc(S(=O)(=O)Cc3ccccc3)ncc2Cl)cc1	GPR7 antag 56, HSF1 inh inconclusive | GPR7 antag cf 88 | MCHR1 antag 103
COc1ccc(S(=O)(=O)N2CCOCC2)cc1C(=O)N(C)CCOc1ccc(Cl)cc1	none (no result: HSF1 activator, GPR7 antag, HSF1 inh, T cruzi inh)
O=C(Nc1cccc(C(F)(F)F)c1)C1CCN(S(=O)(=O)c2ccc(N3CCCC3=O)cc2)CC1	none
O=[N+]([O-])c1ccc(N2CCN(c3cccc(Cl)c3)CC2)nc1	GPR7 antag 50.7, Jurkat NFkB inh 61.3 | GPR7 antag cf 28.7 | MCHR1 antag 69.7 | Jurkat NFkB conf inactive
Cc1nonc1OCCNCCNc1ccc([N+](=O)[O-])cc1Cl	HSF1 activator 77, GPR7 antag 25 | GPR7 antag cf inactive | MCHR1 antag inactive
Cc1nn(Cc2ccc(C(=O)Nc3ccccc3F)cc2)c(C)c1Cl	GPR7 antag 32.3 | GPR7 antag cf inactive | MCHR1 antag 31.4
O=C(Nc1ccc2c(c1)OCCO2)c1ccc(Cl)c(Cl)c1	none | Jurkat NFkB conf inactive
COc1cccc(Nc2ncnc3sc(C)cc23)c1	HSF1 activator 69.4, GPR7 antag 29.9 | GPR7 antag cf inactive | MCHR1 antag inactive
Cc1cc(C)c2oc(C(=O)N(Cc3ccccc3)c3ccccn3)cc(=O)c2c1	GPR7 antag 26 | GPR7 antag cf inactive | MCHR1 antag inactive
CCOc1cccc2cc(-c3csc(NC(=O)CCC(=O)NCCCN4CCC(C)CC4)n3)c(=O)oc12	HSF1 activator inconclusive | Jurkat NFkB conf inactive
Cc1nn(-c2ccccc2)c(N)c1Sc1ccc([N+](=O)[O-])cc1	GPR7 antag 23 | GPR7 antag cf 33 | MCHR1 antag 55
Cc1ccc(NC(=O)CSc2nnc(-c3ccncc3)n2C)cc1C	GPR7 antag 83 | GPR7 antag cf inactive | MCHR1 antag inactive
O=S(=O)(c1ccc(F)cc1)N1CCC2(CC1)OCCO2	none
C#CCOc1c(Br)cc(/C=C2/C(=O)ON=C2C)cc1OCC	none
CCC(Sc1ccc2nnc(-c3cccnc3)n2n1)C(=O)O (stereo not given)	none
CN(C)c1ccc(/C=N\Nc2ccccn2)cc1	none | Jurkat NFkB conf inactive
O=C(Cc1ccccc1)NCC(=O)N/N=C/c1cccnc1	none
COc1ccccc1C(=O)Nc1cccc(SC)c1	none
O=C(/C=C/c1cccc([N+](=O)[O-])c1)N1CCN(c2ccccn2)CC1	none
CC(C)NC(=S)NN=C1c2ccccc2-c2ccccc21	none
O=C(N/N=C/c1coc2ccccc2c1=O)c1ccc(Cl)cc1	none
CC(C)NS(=O)(=O)c1ccc(NC(=O)C(C)Oc2ccc(C(=O)c3ccccc3)cc2)cc1 (stereo not given)	GPR7 antag 90.9 | GPR7 antag cf 91.5 | MCHR1 antag 95.9
COc1ccc(C[C@H]2CN3C(=NC[C@@H]3Cc3ccccc3)N2CCNC(=O)CCC2CCCCC2)cc1	GPR7 antag 37.2 | GPR7 antag cf 52.3 | MCHR1 antag 39.2
COc1ccc(NC(=O)C(C)Oc2ccc(/C(C)=N\O)cc2)cc1 (stereo not given)	GPR7 antag 41.9 | GPR7 antag cf 43.4 | MCHR1 antag 34.1
CN(C)CC(CCC(CN(C)C)C(O)(c1ccccc1)c1ccccc1)C(O)(c1ccccc1)c1ccccc1 (stereo not given)	GPR7 antag 53.1, Jurkat NFkB inh 64.7 | GPR7 antag cf 61.5 | MCHR1 antag 67.6 | Jurkat NFkB conf inactive
COc1ccc(NC(=O)CN(C)C(=O)c2ccc(S(=O)(=O)Nc3ccccc3F)cc2)cc1	none (no result: GPR7 antag)
O=C(NCc1ccccc1)C1CCCN(S(=O)(=O)c2ccc(-n3cnnn3)cc2)C1 (stereo not given)	GPR7 antag 23 | GPR7 antag cf inactive | MCHR1 antag inactive
O=C(CNC(=O)c1cc(S(=O)(=O)N2CCCCC2)ccc1N1CCOCC1)Nc1ccc(F)c(F)c1	none (no result: GPR7 antag)
CC1=NNC(=O)C1Cc1ccccc1C (stereo not given)	none
CC(C)N(C(=O)[C@H]1C[C@H](CC(=O)NCCN2CCOCC2)C(=O)N2CCc3c([nH]c4ccc(Cl)cc34)[C@]12C)C(C)C	none (no result: HSF1 activator, GPR7 antag, HSF1 inh, Jurkat NFkB inh, T cruzi inh)
CCS(=O)(=O)c1ccc(-c2cccc(NC(=O)COc3ccc(Cl)cc3)c2)nn1	none
CCCCn1c(=N)n(CC(O)c2ccccc2)c2ccccc21 (stereo not given)	GPR7 antag 31 | GPR7 antag cf inactive | MCHR1 antag inactive
Cc1ccc2nc(-c3ccc(NC(=O)C(C)Sc4nncs4)cc3)sc2c1 (stereo not given)	none (no result: GPR7 antag) | Jurkat NFkB conf inactive
CCC(=O)N1C(C(=O)O)CSC1c1ccc(OC)cc1 (stereo not given)	none
